Data: ChEMBL document CHEMBL1128411, “Conformationally defined 6-s-trans-retinoic acid analogs. 2. Selective agonists for nuclear receptor binding and transcriptional activity” (J Med Chem, 1995)

Experiments:
[1] = target: Cellular retinoic acid-binding protein 1 (Mus musculus, UniProt P62965); assay: Binding affinity for mouse Cytoplasmic retinoic acid binding protein type 1
Summary of the method: (§1)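 Equilibrium fluorometric titration at 25 °C of recombinant E. coli-expressed apo-proteins (mCRABP-I, mCRABP-II, or hRXRα DEF ligand-binding domain). Ligands came from ethanol stocks, with concentrations set by UV/vis in hexane. Tryptophan fluorescence quenching was read and corrected for inner filter effects. A survey was run at 10^-6 M protein to check stoichiometry.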

[2] = target: T1, Cellular retinoic acid-binding protein 2 (Mus musculus, UniProt P22935); assay: Binding affinity for mouse Cytoplasmic retinoic acid binding protein type 2; summary of the method: as §1
T1 sequence (P22935 whole entry): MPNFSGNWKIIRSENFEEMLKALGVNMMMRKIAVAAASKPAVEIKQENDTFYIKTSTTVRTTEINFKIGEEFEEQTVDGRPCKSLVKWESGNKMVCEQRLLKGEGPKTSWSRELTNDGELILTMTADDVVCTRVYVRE

[3] = target: T2, Retinoic acid receptor RXR-alpha (Mus musculus, UniProt P28700); assay: Inhibition of binding to murine Retinoid X receptor RXR alpha
T2 sequence (P28700 whole entry): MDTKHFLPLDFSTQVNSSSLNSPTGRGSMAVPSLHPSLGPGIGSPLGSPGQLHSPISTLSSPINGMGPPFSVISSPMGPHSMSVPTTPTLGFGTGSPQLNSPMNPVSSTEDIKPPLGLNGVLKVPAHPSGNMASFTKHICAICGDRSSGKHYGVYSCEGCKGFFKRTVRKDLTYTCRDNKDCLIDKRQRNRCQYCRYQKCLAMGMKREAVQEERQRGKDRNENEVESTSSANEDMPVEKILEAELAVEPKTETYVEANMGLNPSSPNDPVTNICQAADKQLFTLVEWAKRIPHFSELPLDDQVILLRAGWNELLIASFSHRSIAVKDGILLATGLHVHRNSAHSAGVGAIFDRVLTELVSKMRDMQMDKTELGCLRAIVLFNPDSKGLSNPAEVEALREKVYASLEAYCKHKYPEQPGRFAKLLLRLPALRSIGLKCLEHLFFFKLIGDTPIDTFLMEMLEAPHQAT

[4] = target: T3, Retinoic acid receptor gamma (Mus musculus, UniProt P18911); assay: Inhibition of binding to murine Retinoic acid receptor RAR gamma
T3 sequence (P18911 whole entry): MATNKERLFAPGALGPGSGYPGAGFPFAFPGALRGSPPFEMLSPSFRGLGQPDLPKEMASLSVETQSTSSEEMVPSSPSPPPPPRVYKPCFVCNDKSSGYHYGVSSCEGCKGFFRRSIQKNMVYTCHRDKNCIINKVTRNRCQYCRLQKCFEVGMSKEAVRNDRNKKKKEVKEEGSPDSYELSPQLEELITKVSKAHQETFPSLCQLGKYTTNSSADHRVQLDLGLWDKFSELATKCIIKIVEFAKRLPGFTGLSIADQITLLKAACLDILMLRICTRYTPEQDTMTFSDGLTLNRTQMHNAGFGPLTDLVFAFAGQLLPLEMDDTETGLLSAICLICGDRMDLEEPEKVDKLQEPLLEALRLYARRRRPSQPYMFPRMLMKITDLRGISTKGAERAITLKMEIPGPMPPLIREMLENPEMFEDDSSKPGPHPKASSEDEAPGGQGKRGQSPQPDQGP
Summary of the method: (§2)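 Nucleosol fractions from COS-1 cells transfected with mouse RARα, β or γ cDNA in pSG5 were incubated with 5 nM [3H]-(all-E)-RA at 4 °C for 4 h. Competitor in ethanol was added at nine concentrations (0–10 μM) in duplicate. Bound label was separated on PD-10 desalting columns and counted by scintillation. IC50 came from a fit of percent specific binding.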

[5] = target: T4, Retinoic acid receptor RXR-alpha (Homo sapiens, UniProt P19793); assay: Binding affinity for human Retinoid X receptor RXR alpha; summary of the method: as §1
T4 sequence (P19793 whole entry): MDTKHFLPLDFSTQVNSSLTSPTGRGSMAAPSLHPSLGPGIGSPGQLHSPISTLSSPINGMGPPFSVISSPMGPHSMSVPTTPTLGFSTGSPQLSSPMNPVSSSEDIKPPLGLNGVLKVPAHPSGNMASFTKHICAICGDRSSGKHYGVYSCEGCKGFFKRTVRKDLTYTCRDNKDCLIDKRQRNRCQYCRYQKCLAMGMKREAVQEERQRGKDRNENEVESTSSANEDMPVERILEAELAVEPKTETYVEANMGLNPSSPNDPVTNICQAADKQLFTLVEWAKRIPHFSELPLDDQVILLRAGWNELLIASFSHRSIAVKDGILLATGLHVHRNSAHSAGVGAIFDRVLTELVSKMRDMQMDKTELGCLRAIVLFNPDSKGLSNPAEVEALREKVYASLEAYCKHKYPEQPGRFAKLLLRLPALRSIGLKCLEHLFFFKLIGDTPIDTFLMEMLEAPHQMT

[6] = target: T5, Retinoic acid receptor beta (Mus musculus, UniProt P22605); assay: Inhibition of murine Retinoic acid receptor RAR beta; summary of the method: as §2
T5 sequence (P22605 whole entry): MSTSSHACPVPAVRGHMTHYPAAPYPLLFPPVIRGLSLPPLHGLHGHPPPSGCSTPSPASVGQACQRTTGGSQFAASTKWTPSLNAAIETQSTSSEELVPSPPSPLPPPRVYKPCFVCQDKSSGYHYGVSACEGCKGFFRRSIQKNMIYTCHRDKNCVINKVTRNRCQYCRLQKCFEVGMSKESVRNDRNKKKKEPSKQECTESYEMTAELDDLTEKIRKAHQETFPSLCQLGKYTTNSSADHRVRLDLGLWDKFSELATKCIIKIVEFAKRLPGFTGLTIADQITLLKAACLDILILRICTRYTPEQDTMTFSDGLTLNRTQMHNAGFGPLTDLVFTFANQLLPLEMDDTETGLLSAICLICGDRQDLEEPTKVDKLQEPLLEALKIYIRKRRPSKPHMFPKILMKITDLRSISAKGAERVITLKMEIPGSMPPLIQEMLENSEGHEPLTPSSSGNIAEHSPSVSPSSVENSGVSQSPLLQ

Sequence of Cellular retinoic acid-binding protein 1 (P62965 whole entry, the tested form may be a part): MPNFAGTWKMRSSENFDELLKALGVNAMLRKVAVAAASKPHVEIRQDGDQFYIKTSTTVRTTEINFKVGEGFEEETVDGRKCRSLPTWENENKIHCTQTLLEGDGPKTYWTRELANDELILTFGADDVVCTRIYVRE

SMILES: CCC1=C(C(C)C)/C(=C/C(C)=C/C=C/C(C)=C/C(=O)O)CCC1
- Kd [1]: 0.3 nM
- Kd [2]: 1.4 nM
- IC50 [3]: > 1000 nM
- IC50 [4]: 10 nM
- Kd [5]: > 200 nM
- IC50 [6]: 6 nM
